Reference: ChEMBL document CHEMBL4428023, “1,4-Dihydropyridines Active on the SIRT1/AMPK Pathway Ameliorate Skin Repair and Mitochondrial Function and Exhibit Inhibition of Proliferation in Cancer Cells” (J Med Chem, 2016)
Calls of active or inactive are those of the source. No cut-off for these calls is given here.

Legend:
[1] = biological target: 3',5'-cyclic-AMP phosphodiesterase 4D (Homo sapiens) (UniProt Q08499); experiment: Inhibition of recombinant human PDE4D assessed as phosphate release using cAMP as substrate at 50 uM after 60 mins by malachite green assay
Chain of 3',5'-cyclic-AMP phosphodiesterase 4D (Homo sapiens) (Q08499 whole entry): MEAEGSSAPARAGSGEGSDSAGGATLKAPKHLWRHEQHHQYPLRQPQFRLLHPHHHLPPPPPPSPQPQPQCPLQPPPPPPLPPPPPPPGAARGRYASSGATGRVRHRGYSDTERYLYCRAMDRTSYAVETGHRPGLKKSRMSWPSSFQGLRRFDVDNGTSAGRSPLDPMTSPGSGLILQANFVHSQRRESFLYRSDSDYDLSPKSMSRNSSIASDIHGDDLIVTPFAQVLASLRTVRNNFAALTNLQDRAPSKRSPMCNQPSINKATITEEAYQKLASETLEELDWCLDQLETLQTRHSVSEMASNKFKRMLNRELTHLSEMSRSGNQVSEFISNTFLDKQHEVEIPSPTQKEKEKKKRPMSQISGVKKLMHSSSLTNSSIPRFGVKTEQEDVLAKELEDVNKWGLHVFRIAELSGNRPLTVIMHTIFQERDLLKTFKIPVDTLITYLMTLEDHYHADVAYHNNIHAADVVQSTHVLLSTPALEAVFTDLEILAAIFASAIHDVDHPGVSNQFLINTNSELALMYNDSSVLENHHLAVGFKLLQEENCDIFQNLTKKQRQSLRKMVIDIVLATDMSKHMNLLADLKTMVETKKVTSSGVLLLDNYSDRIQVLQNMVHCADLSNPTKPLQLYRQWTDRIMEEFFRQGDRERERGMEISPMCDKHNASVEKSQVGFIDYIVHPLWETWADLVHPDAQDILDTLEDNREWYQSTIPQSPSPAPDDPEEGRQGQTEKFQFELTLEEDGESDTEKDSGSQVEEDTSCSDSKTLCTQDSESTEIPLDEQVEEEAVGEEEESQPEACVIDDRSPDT
Procedure, shortened: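 Recombinant human PDE4D (20 mU) in 10 mM Tris-HCl pH 7.4 with cAMP substrate. Compounds at 50 µM in DMSO; rolipram 10 µM as positive control. Incubated 60 min at 37 °C, then phosphate release measured by malachite green absorbance at 620 nm. Mean of three determinations.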

[2] = system: HaCaT; experiment: Activation of AMPK/SIRT1 in human HaCaT cells assessed as nitric oxide production incubated for 1 hr by DAF-2D staining-based fluorescence assay; type: cell-based
Procedure, shortened: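 HaCaT keratinocytes grown in DMEM with 10% FBS and antibiotics. Cells treated 1 h (single-point 1 µM; dose-response at 5, 25, 50 µM). 5 µM DAF-2D added to complete medium. Cells then washed in PBS, trypsinized and analysed by flow cytometry for DAF fluorescence (ex 485/em 538 nm). Read-out is % DAF-positive cells relative to DMSO control.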

[3] = system: HaCaT; experiment: Activation of AMPK/SIRT1 in human HaCaT cells assessed as nitric oxide production at 10 uM incubated for 1 hr in presence of compound C by DAF-2D staining-based fluorescence assay; type: cell-based
Procedure, shortened: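 HaCaT cells in DMEM with 10% FBS. DHP (10 µM) given for 1 h alone or together with 10 µM AMPK inhibitor compound C or 10 µM SIRT1 inhibitor EX-527. Intracellular NO read by flow cytometry after loading with 5 µM DAF-2D in medium (ex 485/em 538 nm). Expressed as % DAF-positive cells versus DMSO.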

[4] = biological target: T1, NAD-dependent protein deacetylase sirtuin-1 (Homo sapiens) (UniProt Q96EB6); experiment: Activation of SIRT1 in human HaCaT cells assessed as H4K16 deacetylation at 1 uM after 1 hr by Western blotting method; type: cell-based
T1 sequence (whole entry): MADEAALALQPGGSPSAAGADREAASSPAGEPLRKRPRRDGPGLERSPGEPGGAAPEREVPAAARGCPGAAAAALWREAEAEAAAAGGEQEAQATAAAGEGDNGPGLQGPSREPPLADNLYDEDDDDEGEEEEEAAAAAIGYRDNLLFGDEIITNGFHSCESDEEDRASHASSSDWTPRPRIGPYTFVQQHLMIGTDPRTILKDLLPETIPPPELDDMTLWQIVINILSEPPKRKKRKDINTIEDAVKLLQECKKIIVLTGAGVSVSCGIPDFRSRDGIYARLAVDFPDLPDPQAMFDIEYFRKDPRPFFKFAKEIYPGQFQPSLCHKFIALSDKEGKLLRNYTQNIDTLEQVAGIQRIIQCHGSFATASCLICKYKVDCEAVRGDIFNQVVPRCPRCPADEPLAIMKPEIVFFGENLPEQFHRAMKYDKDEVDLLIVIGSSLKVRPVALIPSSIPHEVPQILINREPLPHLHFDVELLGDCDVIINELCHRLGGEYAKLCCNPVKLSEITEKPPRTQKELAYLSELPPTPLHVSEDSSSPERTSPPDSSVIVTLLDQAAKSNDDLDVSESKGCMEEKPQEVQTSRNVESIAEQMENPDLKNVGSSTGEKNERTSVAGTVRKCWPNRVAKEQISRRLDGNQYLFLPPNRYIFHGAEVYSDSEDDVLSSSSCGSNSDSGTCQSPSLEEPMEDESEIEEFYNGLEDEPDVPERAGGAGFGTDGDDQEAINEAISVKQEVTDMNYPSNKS
Procedure, shortened: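 HaCaT cells treated 1 h at 1 µM, DMSO as solvent control. Cells lysed in Laemmli buffer and immunoblotted for acetyl-H4K16 (1:1000), with total histone H4 as loading control. Bands quantified by densitometry. At least three independent experiments.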

[5] = system: Mus musculus; experiment: Wound healing activity in CD1 mouse assessed as increased wound closure at 1 uM administered topically on wound everyday for 14 days by biopsy punch assay; type: functional, organism-based
Procedure, shortened: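 Male CD1 mice, 8 weeks old, anaesthetized i.p. with medetomidine 1 mg/kg plus ketamine 75 mg/kg, then biopsy-punch wounded. Compound (1 µM) in 20 µL saline applied directly to the wound daily for 14 days; solvent-treated group as control. Epithelial gap and % wound closure followed over time.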

[6] = system: C2C12; experiment: Activation of AMPK/SIRT1 in mouse C2C12 cells assessed as increase in mitochondrial density at 30 uM after 16 hrs by Mitotracker Green staining-based confocal microscopy; type: cell-based
Procedure, shortened: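 Murine C2C12 myoblasts plated on coverslips and grown overnight at 37 °C, 5% CO2. Then switched to serum-free HBSS, pH 7.4, and treated 16 h at 30 µM, alone or with 5 µM compound C or EX-527. Mitotracker Green (200 nM final) added for the last 30 min. Cells fixed in 4% paraformaldehyde, permeabilized and imaged by confocal microscopy, with settings fixed on untreated cells. Plate fluorescence also quantified.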

[7] = system: C2C12; experiment: Activation of AMPK/SIRT1 in mouse C2C12 cells assessed as increase in mitochondrial density at 30 uM after 16 hrs by Mitotracker Green staining-based confocal microscopy in presence of compound C; type: cell-based
Procedure, shortened: (§1)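 C2C12 myoblasts plated overnight, then in serum-free HBSS pH 7.4 and treated 16 h at 30 µM, alone or with 5 µM inhibitor (EX-527 or compound C). Mitotracker Green at 200 nM final was added for the last 30 min. Cells were fixed in 4% paraformaldehyde, permeabilized with Triton X-100 and imaged by confocal microscopy with fixed settings. Alternatively, mitochondrial fluorescence was quantified in plates.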

[8] = system: C2C12; experiment: Activation of AMPK/SIRT1 in mouse C2C12 cells assessed as increase in mitochondrial density at 30 uM after 16 hrs by Mitotracker Green staining-based confocal microscopy in presence of EX-527; type: cell-based; procedure, shortened: as §1
[9] = species: Cavia porcellus; experiment: Antagonist activity at calcium channel in guinea pig smooth muscle assessed as inhibition of calcium-induced contraction in K+-depolarized aortic strips at 50 uM
Procedure, shortened: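 Guinea-pig isolated aortic strips depolarized with 80 mM K+; read-out is percent inhibition of calcium-induced contraction.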

[10] = system: M14; experiment: Antiproliferative activity against human M14 cells assessed as cell viability after 72 hrs by MTT assay; type: functional, cell-based; details: M14, 72 h
Procedure, shortened: (§2)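 Cells grown in RPMI with 10% fetal calf serum and penicillin, seeded in sextuplicate at 3 × 10^3 cells/well. After 24 h, cells were exposed 72 h to 5–200 µM. Viability was measured by MTT and expressed as treated/untreated × 100. IC50 was calculated from three independent experiments, reported as mean ± SD.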

[11] = system: LoVo; experiment: Antiproliferative activity against human LoVo cells assessed as cell viability after 72 hrs by MTT assay; type: functional, cell-based; procedure, shortened: as §2
[12] = system: HCT-116; experiment: Antiproliferative activity against human HCT116 cells assessed as cell viability after 72 hrs by MTT assay; type: functional, cell-based; details: HCT-116, 72 h; procedure, shortened: as §2
[13] = system: HEY; experiment: Antiproliferative activity against human HEY cells assessed as cell viability after 72 hrs by MTT assay; type: functional, cell-based; procedure, shortened: as §2
[14] = biological target: T1, NAD-dependent protein deacetylase sirtuin-1 (Homo sapiens); experiment: Activation of full-length GST-tagged recombinant human SIRT1 assessed as enzyme activity obtained without subtraction of intrinsic fluorescence using p53-based untagged peptide as substrate at 50 uM after 30 mins by SIRTainty assay

Question: CCOC(=O)C1=CN(C(=O)c2ccccc2)C=C(C(=O)OCC)C1c1ccccc1 was tested. Which inhibition [1] did it give?
Answer: inactive

Question: What about the Activity [2] of the same compound?
Answer: Dose-dependent effect

Question: And the Activity [3]?
Answer: inactive

Question: What about the Activity [4] of the same compound?
Answer: Active

Question: And the Activity [5]?
Answer: Active

Question: And the Activity [6]?
Answer: Active

Question: And the Activity [7]?
Answer: inactive

Question: And the Activity [8]?
Answer: inactive

Question: And the inhibition [9]?
Answer: 12%

Question: And the IC50 [10]?
Answer: 153 µM

Question: What about the IC50 [11] of the same compound?
Answer: 22 µM

Question: What about the IC50 [12] of the same compound?
Answer: 62 µM

Question: What about the IC50 [13] of the same compound?
Answer: 143 µM

Question: What about the Activity [14] of the same compound?
Answer: 244%
